Activity calls are given as the source filed them. The calls are words filed in the database; no cut-off is given here.
Assays:
[1] = tested on: SH-SY5Y; assay: Cytotoxicity against human SH-SY5Y cells assessed as reduction in cell viability at 1 to 50 uM incubated for 24 hrs by MTT assay; type: cell-based
How it was run: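 Differentiated human SH-SY5Y neuroblastoma cells were exposed in culture medium to 1, 10 and 50 μM for 24 h. Viability was read as metabolic activity by MTT reduction. Untreated cells served as control, and results are mean % of untreated controls ± SEM (n = 4).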

[2] = molecular target: Acetylcholinesterase (Electrophorus electricus) (UniProt O42275); assay: Inhibition of electric eel AChE using acetylthiocholine iodide as substrate at 50 uM incubated for 5 mins followed by substrate addition measured for 5 mins by Ellman's method
How it was run: (§1)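 Ellman's colorimetric method. AChE came from Electrophorus electricus and BChE from equine serum. Compounds were tested up to 50 μM, the highest concentration.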

[3] = molecular target: Cholinesterase (Equus caballus) (UniProt P81908); assay: Inhibition of equine serum BChE using butyrylthiocholine iodide as substrate at 50 uM incubated for 5 mins followed by substrate addition measured for 5 mins by Ellman's method; how it was run: as §1
[4] = tested on: HepG2; assay: Cytotoxicity against human HepG2 cells assessed as reduction in cell viability at 1 to 50 uM incubated for 24 hrs by resazurin dye based fluorescence assay; settings: hepg2, 24 h
How it was run: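 HepG2 hepatocellular carcinoma cells were exposed in culture medium to 1, 10 and 50 μM. Viability was measured as metabolic activity by resazurin reduction. Results are mean % of untreated control cells ± SEM (n = 4).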

[5] = molecular target: Acetylcholinesterase (Electrophorus electricus) (UniProt O42275); assay: Mixed inhibition of electric eel AChE assessed as decrease in Km of substrate at 7.5 to 30 uM using acetylthiocholine iodide as substrate incubated for 5 mins followed by substrate addition measured for 5 mins by double reciprocal Lineweaver-Burk plot analysis
[6] = tested on: SH-SY5Y; assay: Neuroprotective activity against DOX-induced oxidative stress in human SH-SY5Y cells assessed as metabolic stability at 10 to 100 uM incubated for 24 hrs by resazurin dye based fluorescence assay relative to control; type: functional
How it was run: (§2)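 Differentiated SH-SY5Y cells were given test compounds at 10, 50 and 100 μM. Two protocols were used: 24 h compound pre-incubation then stressor, or stressor first then 24 h compound. Stressors were H2O2 1 mM, t-BHP 200 μM, ROT/AA 1 μM or DOX 1 μM, each for 4 h. Resazurin reduction was read as % of untreated control, four independent experiments, one-way ANOVA.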

[7] = tested on: SH-SY5Y; assay: Neuroprotective activity against t-BHP-induced oxidative stress in human SH-SY5Y cells assessed as metabolic stability at 10 to 100 uM incubated for 24 hrs by resazurin dye based fluorescence assay relative to control; type: functional; how it was run: as §2
[8] = molecular target: Acetylcholinesterase (Electrophorus electricus) (UniProt O42275); assay: Mixed inhibition of electric eel AChE assessed as decrease in Vmax of substrate at 7.5 to 30 uM using acetylthiocholine iodide as substrate incubated for 5 mins followed by substrate addition measured for 5 mins by double reciprocal Lineweaver-Burk plot analysis
[9] = tested on: SH-SY5Y; assay: Neuroprotective activity against H2O2-induced oxidative stress in human SH-SY5Y cells assessed as metabolic stability at 10 to 100 uM incubated for 24 hrs by resazurin dye based fluorescence assay relative to control; type: functional; how it was run: as §2
[10] = tested on: SH-SY5Y; assay: Neuroprotective activity against ROT/AA-induced oxidative stress in human SH-SY5Y cells assessed as metabolic stability at 10 to 100 uM incubated for 24 hrs by resazurin dye based fluorescence assay relative to control; type: functional; how it was run: as §2
[11] = molecular target: Acetylcholinesterase (Electrophorus electricus, UniProt O42275); assay: Inhibition of electric eel AChE assessed as inhibition constant using acetylthiocholine iodide as substrate pretreated for 5 mins followed by substrate addition measured for 5 mins by Dixon plot analysis
[12] = tested on: SH-SY5Y; assay: Neuroprotective activity against t-BHP-induced oxidative stress in human SH-SY5Y cells assessed as metabolic stability incubated for 24 hrs by resazurin dye based fluorescence assay relative to control; type: functional, cell-based; how it was run: as §2
[13] = molecular target: Acetylcholinesterase (Electrophorus electricus) (UniProt O42275); assay: Noncompetitive inhibition of electric eel AChE assessed as effect on Km of substrate at 5 to 20 uM using acetylthiocholine iodide as substrate incubated for 5 mins followed by substrate addition measured for 5 mins by double reciprocal Lineweaver-Burk plot analysis
[14] = molecular target: Acetylcholinesterase (Electrophorus electricus) (UniProt O42275); assay: Noncompetitive inhibition of electric eel AChE assessed as decrease in Vmax for substrate at 5 to 20 uM using acetylthiocholine iodide as substrate incubated for 5 mins followed by substrate addition measured for 5 mins by double reciprocal Lineweaver-Burk plot analysis

Sequence of Cholinesterase (Equus caballus) (P81908 whole entry): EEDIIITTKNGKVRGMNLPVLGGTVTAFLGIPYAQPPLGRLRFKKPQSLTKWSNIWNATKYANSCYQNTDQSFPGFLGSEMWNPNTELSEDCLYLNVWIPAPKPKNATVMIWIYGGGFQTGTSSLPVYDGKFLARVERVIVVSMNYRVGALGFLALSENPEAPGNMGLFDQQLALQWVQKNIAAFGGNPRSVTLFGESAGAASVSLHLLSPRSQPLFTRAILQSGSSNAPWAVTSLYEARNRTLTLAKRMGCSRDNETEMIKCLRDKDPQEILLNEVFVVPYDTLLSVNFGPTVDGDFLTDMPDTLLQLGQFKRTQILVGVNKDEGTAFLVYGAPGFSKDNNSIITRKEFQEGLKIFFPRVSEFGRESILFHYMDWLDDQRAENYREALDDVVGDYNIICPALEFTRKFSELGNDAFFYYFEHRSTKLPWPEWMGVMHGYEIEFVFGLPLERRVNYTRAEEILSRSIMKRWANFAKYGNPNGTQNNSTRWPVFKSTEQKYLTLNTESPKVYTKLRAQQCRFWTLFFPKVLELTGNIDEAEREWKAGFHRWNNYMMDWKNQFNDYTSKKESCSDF
Sequence of Acetylcholinesterase (Electrophorus electricus) (O42275 24-633 limits assumed): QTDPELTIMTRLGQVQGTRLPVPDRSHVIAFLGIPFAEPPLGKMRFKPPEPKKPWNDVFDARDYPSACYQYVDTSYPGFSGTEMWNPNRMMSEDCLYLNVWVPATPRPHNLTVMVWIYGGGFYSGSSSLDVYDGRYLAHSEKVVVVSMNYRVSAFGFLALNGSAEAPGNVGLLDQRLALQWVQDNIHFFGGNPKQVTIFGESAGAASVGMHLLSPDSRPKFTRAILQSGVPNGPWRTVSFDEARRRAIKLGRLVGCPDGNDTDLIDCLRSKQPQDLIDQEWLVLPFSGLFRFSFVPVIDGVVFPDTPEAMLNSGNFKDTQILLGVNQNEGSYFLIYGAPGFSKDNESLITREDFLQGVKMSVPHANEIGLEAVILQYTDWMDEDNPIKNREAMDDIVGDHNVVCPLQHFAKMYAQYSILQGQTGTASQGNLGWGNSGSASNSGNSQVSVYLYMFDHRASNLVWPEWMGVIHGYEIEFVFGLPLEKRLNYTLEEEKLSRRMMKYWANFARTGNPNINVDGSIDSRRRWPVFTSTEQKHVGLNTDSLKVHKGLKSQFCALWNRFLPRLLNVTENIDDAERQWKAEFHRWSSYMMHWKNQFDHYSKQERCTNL
Sequence of Acetylcholinesterase (O42275 whole entry): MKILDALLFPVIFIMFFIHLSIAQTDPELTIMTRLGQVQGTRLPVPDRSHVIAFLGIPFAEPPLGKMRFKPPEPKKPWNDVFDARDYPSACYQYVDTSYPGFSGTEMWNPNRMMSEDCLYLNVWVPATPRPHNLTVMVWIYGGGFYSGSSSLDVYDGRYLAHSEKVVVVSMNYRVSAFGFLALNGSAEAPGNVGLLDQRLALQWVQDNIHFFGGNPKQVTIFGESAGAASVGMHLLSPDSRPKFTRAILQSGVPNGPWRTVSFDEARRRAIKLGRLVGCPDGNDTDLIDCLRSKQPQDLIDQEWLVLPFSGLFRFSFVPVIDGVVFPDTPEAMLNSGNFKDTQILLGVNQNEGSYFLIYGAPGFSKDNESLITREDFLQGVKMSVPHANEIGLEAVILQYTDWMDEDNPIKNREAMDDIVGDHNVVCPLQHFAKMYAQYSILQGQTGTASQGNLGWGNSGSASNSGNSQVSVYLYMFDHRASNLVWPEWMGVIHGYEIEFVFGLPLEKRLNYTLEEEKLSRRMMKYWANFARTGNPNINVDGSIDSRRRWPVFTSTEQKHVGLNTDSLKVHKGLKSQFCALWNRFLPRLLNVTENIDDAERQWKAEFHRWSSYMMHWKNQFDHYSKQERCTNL

Structure (SMILES): COc1cccc(C(=O)NCCCCC/C=[N+](\[O-])C2CCCCC2)c1
- Activity [1]: Non-Toxic
- inhibition [2]: inactive
- inhibition [3]: inactive
- Activity [4]: Non-Toxic

Structure (SMILES): COc1cc(C(=O)NCCCCCCCCC/C=[N+](\[O-])C(C)(C)C)cc(OC)c1OC
- Activity [1]: Non-Toxic
- inhibition [3]: inactive
- Activity [4]: Non-Toxic

Structure (SMILES): COc1ccc(C(=O)NCCCCC/C=[N+](\[O-])C2CCCCC2)cc1
- Activity [1]: Non-Toxic
- inhibition [2]: inactive
- inhibition [3]: inactive
- Activity [4]: Non-Toxic

Structure (SMILES): COc1ccc(C(=O)NCCCCC/C=[N+](\[O-])Cc2ccccc2)cc1
- Activity [1]: Non-Toxic
- inhibition [2]: inactive
- inhibition [3]: inactive
- Activity [4]: Non-Toxic

Structure (SMILES): COc1cc(C(=O)NCCCCCCC/C=[N+](\[O-])C(C)(C)C)cc(OC)c1OC
- Activity [1]: Non-Toxic
- inhibition [3]: inactive
- Activity [4]: Non-Toxic

Structure (SMILES): COc1ccc(C(=O)NCCCCC/C=[N+](\[O-])C(C)(C)C)cc1
- Activity [1]: Non-Toxic
- inhibition [3]: inactive
- Activity [4]: Non-Toxic

Structure (SMILES): COc1cccc(C(=O)NCCCCC/C=[N+](\[O-])C(C)(C)C)c1
- Activity [1]: Non-Toxic
- inhibition [3]: inactive
- Activity [4]: Non-Toxic

Structure (SMILES): COc1cc(C(=O)NCCCCC/C=[N+](\[O-])Cc2ccccc2)cc(OC)c1OC
- Activity [1]: Non-Toxic
- inhibition [2]: inactive
- inhibition [3]: inactive
- Activity [4]: Non-Toxic

Structure (SMILES): CC(C)(C)/[N+]([O-])=C/CCCCCNC(=O)c1ccccc1
- Activity [1]: Non-Toxic
- inhibition [2]: inactive
- inhibition [3]: inactive
- Activity [4]: Non-Toxic

Structure (SMILES): COc1cc(C(=O)NCCCCC/C=[N+](\[O-])C(C)(C)C)cc(OC)c1OC
- inhibition [5]: Active
- Activity [1]: 107 to 122%
- Activity [6]: inactive
- Activity [7]: inactive
- inhibition [3]: inactive
- Activity [4]: Non-Toxic
- inhibition [8]: Active
- Activity [9]: inactive
- Activity [10]: inactive

Structure (SMILES): COc1ccc(C(=O)NCCCCCCCCC/C=[N+](\[O-])C(C)(C)C)cc1OC
- Activity [1]: Non-Toxic
- inhibition [3]: inactive
- Activity [4]: Non-Toxic

Structure (SMILES): COc1ccc(C(=O)NCCCCC/C=[N+](\[O-])C2CCCCC2)cc1OC
- Activity [1]: Non-Toxic
- inhibition [2]: inactive
- inhibition [3]: inactive
- Activity [4]: Non-Toxic

Structure (SMILES): O=C(NCCCCC/C=[N+](\[O-])C1CCCCC1)c1ccccc1
- Activity [1]: Non-Toxic
- inhibition [2]: inactive
- inhibition [3]: inactive
- Activity [4]: Non-Toxic

Structure (SMILES): COc1cccc(C(=O)NCCCCC/C=[N+](\[O-])Cc2ccccc2)c1
- Activity [1]: Non-Toxic
- inhibition [2]: inactive
- inhibition [3]: inactive
- Activity [4]: Non-Toxic

Structure (SMILES): COc1ccc(C(=O)NCCCCC/C=[N+](\[O-])C(C)(C)C)cc1OC
- Ki [11]: 5.2 µM
- Activity [1]: 107 to 122%
- Activity [6]: 32.9%
- Activity [7]: 44.3%
- Activity [12]: Dose-dependent effect
- inhibition [13]: Active
- inhibition [14]: Active
- inhibition [3]: inactive
- Activity [4]: Non-Toxic
- Activity [9]: 50.3%
- Activity [10]: 20.7%

Structure (SMILES): COc1cc(C(=O)NCCCCC/C=[N+](\[O-])C2CCCCC2)cc(OC)c1OC
- Activity [1]: Non-Toxic
- inhibition [2]: inactive
- inhibition [3]: inactive
- Activity [4]: Non-Toxic

Structure (SMILES): O=C(NCCCCC/C=[N+](\[O-])Cc1ccccc1)c1ccccc1
- Activity [1]: Non-Toxic
- inhibition [2]: inactive
- inhibition [3]: inactive
- Activity [4]: Non-Toxic

Structure (SMILES): COc1ccc(C(=O)NCCCCC/C=[N+](\[O-])Cc2ccccc2)cc1OC
- Activity [1]: Non-Toxic
- inhibition [2]: inactive
- inhibition [3]: inactive
- Activity [4]: Non-Toxic

Structure (SMILES): COc1ccc(C(=O)NCCCCCCC/C=[N+](\[O-])C(C)(C)C)cc1OC
- Activity [1]: Non-Toxic
- inhibition [3]: inactive
- Activity [4]: Non-Toxic

From ChEMBL document CHEMBL4393684, “Benzoic acid-derived nitrones: A new class of potential acetylcholinesterase inhibitors and neuroprotective agents” (Eur J Med Chem, 2019)
